Data on eleven compounds can be found in ChEMBL document CHEMBL1629421, “Isochaihulactone analogues: synthesis and anti-proliferative activity of novel dibenzylbutyrolactones” (2010).

Common to all, as to type: functional
Assay [1] relates to MDA-MB-231. Description: Growth inhibition of human MDA-MB-231 cells at 25 ug/ml after 24 hrs by MTT colorimetric assay. The conditions noted are these: MDA-MB-231, 24 h, read-out: GI. The procedure, abridged: (§1)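 Cells kept in RPMI 1640 with 10% FBS, 1% L-glutamine and penicillin-streptomycin at 37 °C, 5% CO2, and harvested with trypsin-EDTA. Seeded at 4 × 10⁴ cells/well, grown 24 h, then exposed to compound for 24 h at 37 °C. Medium replaced with phenol red-free medium, MTT (2 mg/ml) added for 4 h, formazan dissolved in isopropanol, A492 read. Inhibition taken versus untreated control wells; mean ± SD of three independent experiments.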
On the technique in general: Formazan colour is commonly taken as a measure of viable cells.

For assay [2], the system named is MCF7. As to the kind of experiment: Growth inhibition of human MCF7 cells at 50 ug/ml after 24 hrs by MTT colorimetric assay. The conditions noted are these: MCF7, 24 h, read-out: GI. The essentials: as §1
The subject of assay [3] is MCF7. Description: Growth inhibition of human MCF7 cells at 25 ug/ml after 24 hrs by MTT colorimetric assay. The conditions noted are these: MCF7, 24 h, read-out: GI. The essentials:
as §1

Assay [4] relates to MDA-MB-231. Description: Growth inhibition of human MDA-MB-231 cells at 50 ug/ml after 24 hrs by MTT colorimetric assay. To be noted: MDA-MB-231, 24 h, read-out: GI. The essentials:
as §1

A further assay relates to T47D. Description: Growth inhibition of human T47D cells at 25 ug/ml after 24 hrs by MTT colorimetric assay. To be noted: read-out: GI. The procedure, abridged:
as §1

On to `O=C1OC[C@H](Cc2ccc3c(c2)OCO3)[C@H]1C(O)c1ccc([N+](=O)[O-])cc1` (mixture of isomers), for which the values for the inhibition of growth at 25 µg/mL with MDA-MB-231 [1] and with MCF7 [3] were 22.5% and 7.2%, respectively. The inhibition of growth at 50 µg/mL stood at 38.8% with MCF7 [2] and 29% in the assay with MDA-MB-231 [4].

`O=C1OC[C@H](Cc2ccc3c(c2)OCO3)[C@H]1Cc1ccccc1`: the inhibition of growth at 25 µg/mL in the assay on T47D is 61.9%; in the assay on MDA-MB-231 [1], 26.2%; in the assay with MCF7 [3] it was 17%. Moreover, the inhibition of growth at 50 µg/mL in the assay with MCF7 [2] came out at 46%; in the assay with MDA-MB-231 [4] it was 36.2%.

Turning to `O=C1OC[C@H](Cc2ccc3c(c2)OCO3)[C@H]1C(O)c1ccccc1[N+](=O)[O-]` (mixture of isomers), the results for the inhibition of growth at 25 µg/mL in the assay with T47D, in the assay with MDA-MB-231 [1] and in the assay on MCF7 [3] were 38.1%, 7.9% and 21.9%, respectively. Moreover, the inhibition of growth at 50 µg/mL in the assay with MCF7 [2] is -0.2%; in the assay on MDA-MB-231 [4] it was 35.1%.

Consider `COc1cccc2c1C(=O)c1c(O)c3c(c(O)c1C2=O)C[C@@](O)(C(=O)CO)C[C@@H]3O[C@H]1C[C@H](N)[C@H](O)[C@H](C)O1` [DOXORUBICIN], for which the inhibition of growth at 25 µg/mL in the assay with T47D amounted to 60%; in the assay on MDA-MB-231 [1] it was 57.9%; in the assay with MCF7 [3], 54.6%. For the same compound, the inhibition of growth at 50 µg/mL came to 31.8% in the assay on MCF7 [2] and 48.8% in the assay with MDA-MB-231 [4].

Consider `CC/C(=C(\c1ccccc1)c1ccc(OCCN(C)C)cc1)c1ccccc1` [TAMOXIFEN], for which the inhibition of growth at 25 µg/mL with T47D was 67.8%; with MDA-MB-231 [1], 58.6%; in the assay on MCF7 [3], 65.7%. Further, the inhibition of growth at 50 µg/mL in the assay on MCF7 [2] amounted to 25%; with MDA-MB-231 [4] it was 67.7%.

Consider `O=C1OC[C@H](Cc2ccc3c(c2)OCO3)[C@H]1[C@@H](O)c1ccccc1Cl`, for which the inhibition of growth at 25 µg/mL in the assay with T47D was 52.9%; in the assay with MDA-MB-231 [1] it was 19%; in the assay on MCF7 [3], 8.5%. The inhibition of growth at 50 µg/mL came out at 31.9% with MCF7 [2] and 26.4% with MDA-MB-231 [4].

As for `COc1ccc(C(O)[C@H]2C(=O)OC[C@@H]2Cc2ccc3c(c2)OCO3)cc1` (mixture of isomers), the inhibition of growth at 25 µg/mL worked out at 10.1% in the assay on MDA-MB-231 [1] and 42.7% in the assay on MCF7 [3]. In addition, the figures for the inhibition of growth at 50 µg/mL in the assay with MCF7 [2] and with MDA-MB-231 [4] were 22.4% and 48.8%, respectively.

With `COc1cccc(C(O)[C@H]2C(=O)OC[C@@H]2Cc2ccc3c(c2)OCO3)c1` (mixture of isomers), the inhibition of growth at 25 µg/mL in the assay on MDA-MB-231 [1] was 14.5%; with MCF7 [3] it was -3.8%. Also, the inhibition of growth at 50 µg/mL with MCF7 [2] amounted to 12.2%; with MDA-MB-231 [4] it was 41.9%.

With `COc1cc(C(O)[C@H]2C(=O)OC[C@@H]2Cc2ccc3c(c2)OCO3)cc(OC)c1OC` (mixture of isomers), the inhibition of growth at 25 µg/mL in the assay with T47D is 50.1%; in the assay on MDA-MB-231 [1], -1.9%; with MCF7 [3] it was 5.2%. Also, the inhibition of growth at 50 µg/mL in the assay on MCF7 [2] turned out to be 37.7%; in the assay with MDA-MB-231 [4] it was 10.2%.

Take `O=C1OC[C@H](Cc2ccc3c(c2)OCO3)[C@H]1[C@H](O)c1ccccc1Cl`: the values for the inhibition of growth at 25 µg/mL in the assay on T47D, in the assay with MDA-MB-231 [1] and in the assay with MCF7 [3] were 50.2%, 34.8% and 15.8%, respectively. Besides, the inhibition of growth at 50 µg/mL in the assay with MCF7 [2] was determined as 7.5%; in the assay with MDA-MB-231 [4], 47.3%.

Turning to `O=C1OC[C@H](Cc2ccc3c(c2)OCO3)[C@H]1[C@H](O)c1ccc([N+](=O)[O-])cc1`, the values for the inhibition of growth at 25 µg/mL in the assay on MDA-MB-231 [1] and in the assay on MCF7 [3] were 17.9% and 24.6%, respectively. Moreover, the results for the inhibition of growth at 50 µg/mL with MCF7 [2] and with MDA-MB-231 [4] were 17.9% and 20.1%, respectively.
